Measurements published in ChEMBL document CHEMBL1129264, “Mercaptoacyl dipeptides as orally active dual inhibitors of angiotensin-converting enzyme and neutral endopeptidase” (1996).

Key:
Rattus norvegicus [1] = experiment: Plasma ANF Concentration in the Conscious Rat at a dose of 13.2(po)mg/kg at 1 h; format: functional
Summary of the method: (§1)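 Male Sprague-Dawley rats (275-390 g) received femoral artery and vein catheters under ketamine (150 mg/kg)/acepromazine and recovered for 24 h, tethered, before study conscious. ratANF(99-126) was infused at 450 ng/kg/min iv for 5 h. Baseline blood was drawn at 60 min into the infusion, then compound was given po.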

[2] = target: T1, Angiotensin-converting enzyme (Rattus norvegicus) (UniProt P47820); experiment: Compound was tested for plasma inhibition of Angiotensin I converting enzyme activity in the conscious rat. Expressed as Inhibition of AI pressor response at 6 hr at a dose of 13.2 mg/kg po; format: organism-based; parameters: dose 13.2 mg/kg
T1 sequence (whole entry): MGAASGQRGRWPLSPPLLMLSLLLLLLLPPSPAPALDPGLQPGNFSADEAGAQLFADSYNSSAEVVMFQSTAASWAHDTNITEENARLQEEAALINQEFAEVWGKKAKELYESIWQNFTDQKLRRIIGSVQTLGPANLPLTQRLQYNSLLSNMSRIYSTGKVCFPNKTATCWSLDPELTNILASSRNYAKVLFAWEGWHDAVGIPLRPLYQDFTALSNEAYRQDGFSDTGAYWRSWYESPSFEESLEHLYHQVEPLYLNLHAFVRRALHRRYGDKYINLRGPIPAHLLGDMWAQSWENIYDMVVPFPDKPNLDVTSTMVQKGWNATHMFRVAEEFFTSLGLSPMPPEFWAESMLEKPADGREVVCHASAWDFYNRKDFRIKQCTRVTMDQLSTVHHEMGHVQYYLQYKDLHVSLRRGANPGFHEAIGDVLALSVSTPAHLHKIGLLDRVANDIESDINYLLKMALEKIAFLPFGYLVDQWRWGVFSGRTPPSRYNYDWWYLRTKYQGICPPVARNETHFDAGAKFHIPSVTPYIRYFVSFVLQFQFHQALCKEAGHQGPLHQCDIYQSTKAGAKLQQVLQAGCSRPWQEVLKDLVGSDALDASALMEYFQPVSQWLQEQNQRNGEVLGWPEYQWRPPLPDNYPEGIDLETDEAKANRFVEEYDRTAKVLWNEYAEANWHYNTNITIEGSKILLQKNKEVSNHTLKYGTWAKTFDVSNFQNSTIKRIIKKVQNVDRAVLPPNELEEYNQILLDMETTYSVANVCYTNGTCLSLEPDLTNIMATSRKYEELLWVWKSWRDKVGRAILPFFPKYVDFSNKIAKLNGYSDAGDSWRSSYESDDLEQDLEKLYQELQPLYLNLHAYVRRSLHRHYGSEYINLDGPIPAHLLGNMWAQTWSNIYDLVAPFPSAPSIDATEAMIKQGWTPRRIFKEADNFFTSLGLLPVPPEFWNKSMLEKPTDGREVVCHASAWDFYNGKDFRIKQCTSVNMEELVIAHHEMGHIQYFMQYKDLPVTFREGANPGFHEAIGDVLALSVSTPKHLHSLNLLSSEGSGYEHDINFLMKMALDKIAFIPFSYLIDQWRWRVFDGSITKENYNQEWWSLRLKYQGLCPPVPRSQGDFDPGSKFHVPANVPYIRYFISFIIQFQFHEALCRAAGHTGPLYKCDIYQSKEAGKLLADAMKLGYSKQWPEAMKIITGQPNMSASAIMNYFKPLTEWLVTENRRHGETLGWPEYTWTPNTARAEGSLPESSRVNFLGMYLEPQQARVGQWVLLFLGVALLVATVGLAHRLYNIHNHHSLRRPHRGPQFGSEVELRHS
Summary of the method: (§2)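 Male conscious normotensive Sprague-Dawley rats (275-390 g), prepared under methohexital sodium (75 mg/kg ip) with femoral arterial and venous catheters. The next day, pressor responses to three angiotensin-I challenges (300 ng/kg iv) were recorded. Compound was then given orally and angiotensin-I challenges were repeated at set times. Percent inhibition is relative to the mean of the three baseline responses.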

[3] = target: T1, Angiotensin-converting enzyme (Rattus norvegicus); experiment: Compound was tested for plasma inhibition of Angiotensin I converting enzyme activity in the conscious rat. Expressed as Inhibition of AI pressor response at 4 hr at a dose of 13.2 mg/kg po; format: organism-based; parameters: dose 13.2 mg/kg; summary of the method: as §2
Rattus norvegicus [4] = experiment: Plasma ANF Concentration in the Conscious Rat at a dose of 13.2(po)mg/kg at 4 h; format: functional; summary of the method: as §1
[5] = target: T1, Angiotensin-converting enzyme (Rattus norvegicus); experiment: Compound was tested for plasma inhibition of Angiotensin I converting enzyme activity in the conscious rat. Expressed as Inhibition of AI pressor response at 1 hr at a dose of 13.2 mg/kg po; format: organism-based; parameters: dose 13.2 mg/kg
Summary of the method: (§3)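 Male conscious normotensive Sprague-Dawley rats (275-390 g), given femoral arterial and venous catheters under methohexital sodium (75 mg/kg ip) anesthesia. Next day, pressor responses to three angiotensin-I challenges (300 ng/kg iv) recorded by direct arterial pressure. Compound then dosed orally, and AI challenge repeated at set times. Each post-dose response compared with the mean of the three baseline responses, giving % inhibition.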

Rattus norvegicus [6] = experiment: Plasma ANF Concentration in the Conscious Rat at a dose of 13.2(po)mg/kg at 2 h; format: functional; summary of the method: as §1
Rattus norvegicus [7] = experiment: Plasma ANF Concentration in the Conscious Rat at a dose of 13.2(po)mg/kg at 0.5 h; format: functional; summary of the method: as §1
[8] = target: T1, Angiotensin-converting enzyme (Rattus norvegicus); experiment: Compound was tested for plasma inhibition of Angiotensin I converting enzyme activity in the conscious rat. Expressed as Inhibition of AI pressor response at 2 hr at a dose of 13.2 mg/kg po; format: organism-based; parameters: dose 13.2 mg/kg; summary of the method: as §3
[9] = target: T1, Angiotensin-converting enzyme (Rattus norvegicus); experiment: Compound was tested for plasma inhibition of Angiotensin I converting enzyme activity in the conscious rat. Expressed as Inhibition of AI pressor response at 4 hr at a dose of 13.1 mg/kg po; format: organism-based; parameters: dose 13.1 mg/kg; summary of the method: as §2
[10] = target: T1, Angiotensin-converting enzyme (Rattus norvegicus); experiment: Compound was tested for plasma inhibition of Angiotensin I converting enzyme activity in the conscious rat. Expressed as Inhibition of AI pressor response at 2 hr at a dose of 13.1 mg/kg po; format: organism-based; parameters: dose 13.1 mg/kg; summary of the method: as §3
Rattus norvegicus [11] = experiment: Plasma ANF Concentration in the Conscious Rat at a dose of 13.1(po)mg/kg at 2 h; format: functional; summary of the method: as §1
Rattus norvegicus [12] = experiment: Plasma ANF Concentration in the Conscious Rat at a dose of 13.1(po)mg/kg at 1 h; format: functional; summary of the method: as §1
[13] = target: T1, Angiotensin-converting enzyme (Rattus norvegicus); experiment: Compound was tested for plasma inhibition of Angiotensin I converting enzyme activity in the conscious rat. Expressed as Inhibition of AI pressor response at 1 hr at a dose of 13.1 mg/kg po; format: organism-based; parameters: dose 13.1 mg/kg; summary of the method: as §3
[14] = target: T1, Angiotensin-converting enzyme (Rattus norvegicus); experiment: Compound was tested for plasma inhibition of Angiotensin I converting enzyme activity in the conscious rat. Expressed as Inhibition of AI pressor response at 6 hr at a dose of 13.1 mg/kg po; format: organism-based; parameters: dose 13.1 mg/kg; summary of the method: as §2
Rattus norvegicus [15] = experiment: Plasma ANF Concentration in the Conscious Rat at a dose of 13.1(po)mg/kg at 0.5 h; format: functional; summary of the method: as §1
Rattus norvegicus [16] = experiment: Plasma ANF Concentration in the Conscious Rat at a dose of 13.1(po)mg/kg at 4 h; format: functional; summary of the method: as §1
Rattus norvegicus [17] = experiment: Plasma ANF Concentration in the Conscious Rat at a dose of 13.7(po)mg/kg at 4 h; format: functional
Summary of the method: (§4)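 Male Sprague-Dawley rats (275-390 g), catheterized in femoral artery and vein under ketamine (150 mg/kg)/acepromazine, tethered and recovered 24 h, studied conscious. Continuous iv rat ANF(99-126) infusion at 450 ng/kg/min for 5 h; baseline blood at 60 min, then oral dosing, sampling at 30-240 min.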

[18] = target: T1, Angiotensin-converting enzyme (Rattus norvegicus); experiment: Compound was tested for plasma inhibition of Angiotensin I converting enzyme activity in the conscious rat. Expressed as Inhibition of AI pressor response at 4 hr at a dose of 13.7 mg/kg po; format: organism-based; parameters: dose 13.7 mg/kg; summary of the method: as §2
Rattus norvegicus [19] = experiment: Plasma ANF Concentration in the Conscious Rat at a dose of 13.7(po)mg/kg at 0.5 h; format: functional; summary of the method: as §4
[20] = target: T1, Angiotensin-converting enzyme (Rattus norvegicus); experiment: Compound was tested for plasma inhibition of Angiotensin I converting enzyme activity in the conscious rat. Expressed as Inhibition of AI pressor response at 6 hr at a dose of 13.7 mg/kg po; format: organism-based; parameters: dose 13.7 mg/kg; summary of the method: as §2
Rattus norvegicus [21] = experiment: Plasma ANF Concentration in the Conscious Rat at a dose of 13.7(po)mg/kg at 1 h; format: functional; summary of the method: as §4
Rattus norvegicus [22] = experiment: Plasma ANF Concentration in the Conscious Rat at a dose of 13.7(po)mg/kg at 2 h; format: functional; summary of the method: as §4
[23] = target: T1, Angiotensin-converting enzyme (Rattus norvegicus); experiment: Compound was tested for plasma inhibition of Angiotensin I converting enzyme activity in the conscious rat. Expressed as Inhibition of AI pressor response at 2 hr at a dose of 13.7 mg/kg po; format: organism-based; parameters: dose 13.7 mg/kg; summary of the method: as §3
[24] = target: T1, Angiotensin-converting enzyme (Rattus norvegicus); experiment: Compound was tested for plasma inhibition of Angiotensin I converting enzyme activity in the conscious rat. Expressed as Inhibition of AI pressor response at 1 hr at a dose of 13.7 mg/kg po; format: organism-based; parameters: dose 13.7 mg/kg; summary of the method: as §3

COc1ccc(C[C@H](NC(=O)C2(NC(=O)[C@H](SC(C)=O)C(C)C)CCCC2)C(=O)OCc2cccnc2)cc1
Control (Rattus norvegicus [1]): 267% | inhibition [2]: 63% | inhibition [3]: 87% | Control (Rattus norvegicus [4]): 332% | inhibition [5]: 99% | Control (Rattus norvegicus [6]): 260% | Control (Rattus norvegicus [7]): 223% | inhibition [8]: 97%

COc1ccc(C[C@H](NC(=O)C2(NC(=O)[C@H](SC(C)=O)C(C)C)CCCC2)C(=O)OCc2ccccc2)cc1
inhibition [9]: 81% | inhibition [10]: 84% | Control (Rattus norvegicus [11]): 143% | Control (Rattus norvegicus [12]): 111% | inhibition [13]: 85% | inhibition [14]: 64% | Control (Rattus norvegicus [15]): 107% | Control (Rattus norvegicus [16]): 181%

CCN(CC)C(=O)COC(=O)[C@H](Cc1ccc(OC)cc1)NC(=O)C1(NC(=O)[C@H](SC(C)=O)C(C)C)CCCC1
Control (Rattus norvegicus [17]): 264% | inhibition [18]: 73% | Control (Rattus norvegicus [19]): 159% | inhibition [20]: 64% | Control (Rattus norvegicus [21]): 187% | Control (Rattus norvegicus [22]): 215% | inhibition [23]: 86% | inhibition [24]: 88%
